In ChEMBL document CHEMBL5537144, “Biological evaluation of carbohydrate-based aprepitant analogs for neuroblastoma treatment” (Eur J Med Chem, 2024):
Activity calls are given as the source filed them. The calls are words filed in the database; no cut-off is given here.

Key:
[1] = Selectivity index, ratio of IC50 for human RPE-1 cells to IC50 for human Kelly cells
Summary of the method: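 Selectivity index is IC50 in nonmalignant RPE-1 divided by IC50 in the cancer line (Kelly or SH-SY5Y). The index was calculated in each individual experiment and then averaged.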

[2] = test system: Kelly; assay: Induction of cell cycle arrest at G2/M phase in human Kelly cells at 15 uM incubated for 48 hrs by flow cytometry; type: functional, cell-based
Summary of the method: (§1)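 For cell cycle analysis, Kelly cells were treated 48 h with analogs at 20 or 40 μM or aprepitant at 15 μM. Cells were then harvested, fixed and stained with PI/RNase. G0/G1, S and G2/M fractions were measured by flow cytometry; mean ± SEM, n = 3 independent experiments.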

[3] = Cytotoxicity against human Kelly cells assessed as inhibition of cell viability incubated for 72 hrs by MTT assay; type: functional, cell-based
Summary of the method: (§2)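 MTT assay. Cells were seeded and, after 24 h, treated for 72 h with graded concentrations: 0–400, 0–50 or 0–100 μM depending on compound, with aprepitant at 0–100 μM. Media were DMEM for SH-SY5Y, DMEM/F12 for RPE-1 and RPMI for Kelly, each with 10% FBS, at 37 °C and 5% CO2.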

[4] = test system: Kelly; assay: Induction of cell cycle arrest at S phase in human Kelly cells at 15 uM incubated for 48 hrs by flow cytometry; type: functional, cell-based; summary of the method: as §1
[5] = Cytotoxicity against human RPE-1 cells assessed as inhibition of cell viability incubated for 72 hrs by MTT assay; type: toxicity, cell-based; details: RPE-1 cells (TERT-RPE1); summary of the method: as §2
[6] = test system: SH-SY5Y; assay: Cytotoxicity against human SH-SY5Y cells assessed as inhibition of cell viability incubated for 72 hrs by MTT assay; type: functional, cell-based; summary of the method: as §2

Row | Compound | Ratio IC50 [1] | Activity [2] | IC50 [3] [µM] | Activity [4] | IC50 at 72 h [5] [µM] | IC50 [6] [µM]
1 | C[C@@H](O[C@H]1OCCN(Cc2n[nH]c(=O)[nH]2)[C@H]1c1ccc(F)cc1)c1cc(C(F)(F)F)cc(C(F)(F)F)c1 [APREPITANT] | 11.7 | inactive | 15.1 | Active | 176 | 
2 | C[C@@H](O[C@H]1O[C@H](CO)[C@@H](O)[C@H](N=[N+]=[N-])[C@H]1OCc1ccc(F)cc1)c1cc(C(F)(F)F)cc(C(F)(F)F)c1 |  |  | 88.4 |  |  | 
3 | C[C@@H](O[C@H]1O[C@@H]2CO[C@@H](c3ccccc3)O[C@H]2[C@H](N)[C@H]1OCc1ccc(F)cc1)c1cc(C(F)(F)F)cc(C(F)(F)F)c1 | 14.7 |  | 6.3 |  | 92.3 | 
4 | C[C@@H](O[C@@H]1O[C@@H]2CO[C@@H](c3ccccc3)O[C@H]2[C@H](N=[N+]=[N-])[C@H]1OCc1ccc(F)cc1)c1cc(C(F)(F)F)cc(C(F)(F)F)c1 |  |  | 107 |  |  | 
5 | C[C@@H](O[C@@H]1O[C@@H]2CO[C@@H](c3ccccc3)O[C@@H]2[C@H](O)[C@H]1OCc1ccc(F)cc1)c1cc(C(F)(F)F)cc(C(F)(F)F)c1 | 4.6 |  | 48.5 |  | 251 | 
6 | C[C@@H](O[C@H]1O[C@@H]2CO[C@@H](c3ccccc3)O[C@H]2[C@H](N=[N+]=[N-])[C@H]1OCc1ccc(F)cc1)c1cc(C(F)(F)F)cc(C(F)(F)F)c1 |  |  | 234 |  |  | 
7 | C[C@@H](O[C@H]1O[C@H](CO)[C@@H](O)[C@H](N)[C@H]1OCc1ccc(F)cc1)c1cc(C(F)(F)F)cc(C(F)(F)F)c1 | 4.3 |  | 33.6 |  | 146 | 
8 | C[C@@H](O[C@@H]1O[C@H](CO)[C@@H](O)[C@H](N=[N+]=[N-])[C@H]1OCc1ccc(F)cc1)c1cc(C(F)(F)F)cc(C(F)(F)F)c1 |  |  | 16.8 |  |  | 
9 | C[C@@H](O[C@H]1O[C@@H]2CO[C@@H](c3ccccc3)O[C@@H]2[C@H](O)[C@H]1OCc1ccc(F)cc1)c1cc(C(F)(F)F)cc(C(F)(F)F)c1 |  |  | 112 |  |  | 128
